Numbering of substitutions follows the chain as printed. In names and notes the source's numbering stands. Square brackets hold non-standard residues; d marks the D form. Ends that are not written are not given here. Peptide text beside a SMILES is read from it. * marks the point of attachment. Biotin = O=C1N[C@H]2[C@H](CS[C@H]2CCCCC(=O)*)N1; lc = a hydrocarbon chain of 6 methylene groups; Abu = CC[C@H](N)C(=O)O; Dap = NC[C@H](N)C(=O)O; Acryloyl = C=CC(=O)*
Columns and labels:
wt Siah1 = experiment: MALDI-TOF MS of covalent modification, wt Siah1; assay type: binding; details: protein incubated with peptide in 0.5x PBS (Figures 2e, 3d)
Summary of the method: (§1)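 Siah1 residues 81-282 (wild type or T156C mutant) from pET15b expression, incubated with peptide in 0.5x PBS. Equal volumes of sample and sinapic acid matrix (20 mg/ml in 50% acetonitrile-0.1% TFA) were co-crystallised on target and air-dried 5 min. Controls were buffer-only and protein spectra. Peaks were picked by centroid mass find (S/N threshold 5, peak width 40 m/z, 80% height, Top Hat baseline subtraction).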

T156C Siah1 = experiment: X-ray crystal structure of BI-117C3/T156C Siah1 complex; assay type: binding; details: crystal structure at 2.8 Å, judged by refined atomic B-factors
Summary of the method: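 Siah1 residues 81–282 with T156C mutation, purified by a published method, mixed with 2-fold excess test peptide at 4 °C for 16–18 h. Doubly peptide-bound dimer isolated by anion exchange. Sitting-drop vapour-diffusion crystals grown over 60–65% MPD, 100 mM N,N-bis(2-hydroxyethyl)glycine pH 9.0. Synchrotron data; molecular replacement using a refined covalent peptide–Siah1 dimer as search model.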

Siah1 T156C = experiment: MALDI-TOF MS of covalent modification, Siah1 T156C; assay type: binding; details: protein incubated with peptide in 0.5x PBS (Figure 2d)
Summary of the method: as §1

his6-Siah1 (aa 81-282) [1] = target: T1, his6-Siah1 (aa 81-282) (Homo sapiens, UniProt Q8IUQ4); experiment: DELFIA displacement of biotin-PHYL, wild type Siah; assay type: binding
T1 sequence (Q8IUQ4 81-282): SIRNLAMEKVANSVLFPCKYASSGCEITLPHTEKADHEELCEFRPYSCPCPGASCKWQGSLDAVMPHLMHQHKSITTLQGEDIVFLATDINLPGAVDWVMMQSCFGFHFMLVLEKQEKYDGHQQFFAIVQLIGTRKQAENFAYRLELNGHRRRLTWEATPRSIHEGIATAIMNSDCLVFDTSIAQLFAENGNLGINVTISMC

[2] = target: T2, his6-Siah1 T156C (aa 81-282) (Homo sapiens, UniProt Q8IUQ4, T156C); experiment: DELFIA displacement of biotin-PHYL, mutant T156C Siah; assay type: binding
T2 sequence (Q8IUQ4 81-282 T156C): T1 sequence (Q8IUQ4 81-282) with T76C

[3] = tested on: substrate-binding domain of Siah; details: ref House et al., 2003, 2006; cited from earlier work
[4] = target: T3, his6-Siah1 T156C (aa 81-282) (UniProt Q8IUQ4 81-282, T156C); experiment: DELFIA displacement assay
T3 sequence (looked up): T1 sequence (Q8IUQ4 81-282) with T76C

his6-Siah1 (aa 81-282) [5] = target: T4, his6-Siah1 (aa 81-282) (UniProt Q8IUQ4 81-282); experiment: DELFIA displacement assay
T4 sequence (looked up): T1 sequence (Q8IUQ4 81-282)

[6] = target: T3, his6-Siah1 T156C (aa 81-282); experiment: DELFIA displacement assay; remark: listed apart in the source
crystal structure = target: the molecule itself; experiment: crystal structure

Molecule: C=CC(=O)NCCCC[C@H](NC(=O)[C@@H]1CCCN1C(=O)[C@H](CCCNC(=N)N)NC(=O)[C@@H](NC(=O)[C@H](CCSC)NC(=O)[C@H](C)NC(=O)[C@@H](NC(=O)[C@@H]1CCCN1C(=O)[C@H](CCCNC(=N)N)NC(=O)[C@H](CC(C)C)NC(=O)[C@H](CCCCN)NC(C)=O)C(C)C)C(C)C)C(=O)N[C@H](C(=O)N[C@@H](CCCNC(=N)N)C(N)=O)C(C)C [BI-107F7] (Ac-KLRPVAMVRPK(Acryloyl)VR-NH2)
- Covalent modification of wt Siah1 by MALDI-TOF mass spectrometry (wt Siah1): confirmed the formation of the covalent complex

Molecule: C=CC(=O)NC[C@H](NC(=O)[C@@H](NC(=O)[C@@H]1CCCN1C(=O)[C@H](CCCNC(=N)N)NC(=O)[C@H](CC(C)C)NC(=O)[C@H](CCCCN)NC(C)=O)C(C)C)C(=O)N[C@@H](CCSC)C(=O)N[C@H](C(=O)N[C@@H](CCCNC(=N)N)C(=O)N1CCC[C@H]1C(=O)N[C@@H](Cc1c[nH]c2ccccc12)C(=O)N[C@H](C(=O)N[C@@H](CCCNC(=N)N)C(N)=O)C(C)C)C(C)C [BI-117C3] (Ac-KLRPV[Dap](Acryloyl)MVRPWVR-NH2)
- Efficiency of covalent thioether bond formation to Cys156 (T156C Siah1): ~ 100%
- Covalent modification of Siah1 T156C by MALDI-TOF mass spectrometry (Siah1 T156C): expected mass increase
- Covalent modification of wt Siah1 by MALDI-TOF mass spectrometry (wt Siah1): unable to covalently modify wt Siah1

Molecule: Ac-KLRPVAMVRPTVR-NH2 [BI-107D1]
- IC50 (his6-Siah1 (aa 81-282) [1]): 1000 nM
- IC50 [2]: 1000 nM

Molecule: Ac-QQERTKLRPVAMVRPTVRVQPQL-NH2 [PHYL]
- Affinity for the substrate-binding domain of Siah [3]: low micromolar affinity

Molecule: Ac-RQIKIWFQNRRMKWKKPPPPPPPPPPQQERTKLRPVAMVRPTVRVQPQL-NH2 [PEN-P10-PHYL, reference compound]
- IC50 (his6-Siah1 (aa 81-282) [1]): 1000 nM

B1: BI-107E1 (Ac-KLRPVεMVRPTVR-NH2) (peptide)
chain: Ac-KLRPV[Abu]MVRPTVR-NH2
- IC50 [4]: 2000 nM
- IC50 (his6-Siah1 (aa 81-282) [5]): 2000 nM

B2: BI-117C3 (Ac-KLRPVδMVRPWVR-NH2) (peptide)
chain: Ac-KLRPV[Dap](Acryloyl)MVRPWVR-NH2
SMILES: C=CC(=O)NC[C@H](NC(=O)[C@@H](NC(=O)[C@@H]1CCCN1C(=O)[C@H](CCCNC(=N)N)NC(=O)[C@H](CC(C)C)NC(=O)[C@H](CCCCN)NC(C)=O)C(C)C)C(=O)N[C@@H](CCSC)C(=O)N[C@H](C(=O)N[C@@H](CCCNC(=N)N)C(=O)N1CCC[C@H]1C(=O)N[C@@H](Cc1c[nH]c2ccccc12)C(=O)N[C@H](C(=O)N[C@@H](CCCNC(=N)N)C(N)=O)C(C)C)C(C)C
- IC50 [4]: 6 nM
- IC50 (his6-Siah1 (aa 81-282) [5]): > 100000 nM

B3: BI-107F7 (Ac-KLRPVAMVRPαVR-NH2) (peptide)
chain: Ac-KLRPVAMVRPK(Acryloyl)VR-NH2
- IC50 (his6-Siah1 (aa 81-282) [5]): 100 nM

B4: biotin-PHYL (biotin-lc-QQERTKLRPVAMVRPTVRVQPQL) (peptide)
peptide: {Biotin-lc}-QQERTKLRPVAMVRPTVRVQPQL
- binding result [6]: binds

B5: Siah1 81-282 (wild-type) (domain or fragment, UniProt Q8IUQ4 81-282, looked up)
chain: T1 sequence (Q8IUQ4 81-282)
- binding result (crystal structure): binds

B6: Siah1 81-282 (T156C mutant), for crystallographic studies (domain or fragment, UniProt Q8IUQ4 81-282, looked up)
chain: T1 sequence (Q8IUQ4 81-282) with T76C
- binding result (crystal structure): binds

B7: PHYL (Ac-QQERTKLRPVAMVRPTVRVQPQL-NH2) (peptide)
peptide: Ac-QQERTKLRPVAMVRPTVRVQPQL-NH2
- IC50 (his6-Siah1 (aa 81-282) [5]): 500 nM

B8: BI-107D1 (Ac-KLRPVAMVRPTVR-NH2) (peptide)
peptide: Ac-KLRPVAMVRPTVR-NH2
- IC50 [4]: 1000 nM
- IC50 (his6-Siah1 (aa 81-282) [5]): 1000 nM

B9: BI-107E12 (Ac-KLRPVAMVRPMVR-NH2) (peptide)
peptide: Ac-KLRPVAMVRPMVR-NH2
- IC50 [4]: 900 nM

B10: BI-107F1 (Ac-KLRPVAMVRPWVR-NH2) (peptide)
peptide: Ac-KLRPVAMVRPWVR-NH2
- IC50 [4]: 400 nM
